An excerpt weighted towards active compounds, which were near 4.4% of everything screened.
SENP1 inh = human SENP1 catalytic domain inhibitors, primary screen, biochemical, FRET, uHTS | Sentrin-specific protease 1 (Homo sapiens), Q9P0U3 | recombinant SENP1 catalytic domain, CyPet-SUMO1-YPet FRET cleavage | inhibition, % at 10 µM | actives 0.21% (n = 360,000) | AID 624204, 2012;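 active = inhibition at least 30% at 10 µM, raw YFP signal under a set limit, fluorescence ratio 0.5 to 1.5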;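 also: 0% = enzyme with DMSO and 100% = no enzyme wells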
Target sequence (Q9P0U3 419-644 limits assumed): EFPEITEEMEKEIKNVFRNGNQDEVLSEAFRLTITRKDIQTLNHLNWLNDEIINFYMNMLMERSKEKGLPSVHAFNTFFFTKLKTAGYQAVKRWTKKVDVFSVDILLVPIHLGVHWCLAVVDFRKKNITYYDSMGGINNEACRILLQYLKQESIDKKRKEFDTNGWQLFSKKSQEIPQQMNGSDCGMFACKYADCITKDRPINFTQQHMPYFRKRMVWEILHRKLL
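Assay system: hSENP1 catalytic domain, recombinant. Amount: SENP1 enzyme, 20 pM final. Schedule: 50 min reaction, RT, dark. Technique: FRET, CFP and YFP emission. Control set: no-enzyme wells low, DMSO-plus-enzyme wells high control.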
EBI2 block = EBI2 receptor antagonists, beta-arrestin recruitment, primary screen, cell-based, luminescence, 7a,25-OHC stimulation, uHTS; G-protein coupled receptor 183 (Homo sapiens), P32249; 7a,25-OHC stimulated; inhibition, % at 5 µM; actives 0.81% (n = 360,000); AID 651636, 2012; in the data active = inhibition above about 38%;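 also: enzyme fragment complementation signal reports receptor beta-arrestin coupling in cells; 0% = agonist plus DMSO wells and 100% = wells without agonist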
GRIN3A LBD mod = binders of NR3A ligand-binding domain, primary screen, biophysical, differential scanning fluorimetry, uHTS. Glutamate receptor ionotropic, NMDA 3A (GRIN3A) ligand-binding domain. NR3A LBD differential scanning fluorimetry, Tm shift; 0% = protein alone, 100% = glycine-bound protein. Tm shift relative to glycine control, % at 25 µM. actives 2.5% (n = 340,000). AID 1259313, 2017;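 active = melting temperature shift of at least 10% of the positive control shift, at one fixed dose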
MPTP block = mitochondrial permeability transition pore inhibitors, primary screen, biochemical, isolated mouse mitochondria, absorbance; inhibition, % at 10 µM; Ca2+ swelling absorbance, 30 min; actives 1.4% (n = 360,000);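 active = inhibition of 50% or more, scaled per plate between neutral and stimulator controls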;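 also: 0% = DMSO wells given calcium and 100% = 1 mM EGTA wells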
Rh123 counter = fluorescence retest of MPTP screen hits in isolated mitochondria, single concentration. shares compounds with MPTP block. actives 78% (n = 5,000). membrane potential, Rhodamine 123 fluorescence. inhibition, % at 10 µM; in the data active = inhibition above about 22%;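 also: 0% = DMSO vehicle and 100% = positive control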
MPTP abs DR = mitochondrial permeability transition pore inhibitors, dose response, biochemical, absorbance, uHTS hits. shares compounds with MPTP block. isolated mitochondria swelling. IC50, µM. actives 58% (n = 780). AID 651561, 2012; in the data active = IC50 below about 20 µM
MPTP counter DR = fluorescent counter-screen in isolated mitochondria, dose response, counter-screen for MPTP inhibitor project, biochemical, fluorescence, uHTS hits. shares compounds with MPTP block. isolated mitochondria counterscreen, fluorescence read-out. IC50, µM. actives 49% (n = 780). AID 651564, 2012; in the data active = IC50 below about 80 µM
Numbers without * were called inactive; i = inactive; x = no result given.

SMILES	SENP1 inh	EBI2 block	GRIN3A LBD mod	MPTP block	Rh123 counter	others
CCN(Cc1ccccc1)S(=O)(=O)c1ccc(C(=O)N(CCCN(C)C)c2nc3cc4c(cc3s2)OCCO4)cc1	1	28	-3	59*	-14
O=C(Nc1cc(C(F)(F)F)cc(C(F)(F)F)c1)c1ccc(Cn2cc(C(F)(F)F)ccc2=O)cc1	0	-2	2	72*	25*
COCCNC(=O)C1(C(F)(F)F)CC(CCCO)CCCO1 (stereo not drawn)	1	-6	-1	-2	x
Cc1cc(C)n(CC(=O)NC2CCCc3c2cnn3-c2ccccc2F)n1 (stereo not drawn)	-1	-1	-3	0	x
Cc1ccc([C@@H]2[C@@H]3C(=O)N(C)C(=O)[C@@H]3[C@]3(Cc4ccccc4)C(=O)N(CCO)CC(=O)N23)o1	-6	-9	2	-2	x
O=C(CSc1ccc(Cl)cc1)Nc1ccccc1	4	-1	x	1	x
COc1cccc(OCCNC(=O)c2cc([N+](=O)[O-])cc([N+](=O)[O-])c2)c1	0	-4	-3	0	x
O=C(NCCN1CCOCC1)c1ccc(NC(=O)C2COc3ccccc3O2)cc1 (stereo not drawn)	2	2	-1	-3	x
Oc1[nH]c2ccccc2c1N=NC(=S)N1CCOCC1	1	37	2	2	x
CCOC(=O)[C@H]1[C@H]2COc3cc(OC)ccc3[C@@H]2N2C(=O)CN(Cc3ccc(OC)cc3)C(=O)[C@@]12C	-1	0	-1	0	x
O=C(CN1C(=O)C(=O)N(C2CCCC2)C1=O)Nc1ccc(OC(F)F)cc1	0	1	2	2	x
CC1C(=O)Nc2ccc(S(=O)(=O)NCCc3ccc(Cl)cc3)cc2NC1=O (stereo not drawn)	-6	1	-1	0	x
N#Cc1c(NC(=O)c2ccccc2Cl)n(Cc2ccccc2)c2nc3ccccc3nc12	-30	10	7	51*	51*
CCC(C)c1ccc(NC(=O)COc2c(F)c(F)c(C(F)(F)F)c(F)c2F)cc1 (stereo not drawn)	-2	11	4	83*	95*
O=Cc1cn(-c2ccccc2)nc1-c1ccc(F)cc1	1	-14	-1	0	x
Cc1ccccc1OCCCC(=O)Nc1nncs1	1	-4	0	2	x
CC1CC(C)CN(C(=O)c2ccc3ccccc3c2)C1 (stereo not drawn)	1	10	0	0	x
CCN(CC)C(=O)c1oc2ccc(S(=O)(=O)N3CC(C)CC(C)C3)cc2c1C (stereo not drawn)	2	2	1	51*	75*
C/C(CC(=O)Nc1ccc(Cl)c(C(F)(F)F)c1)=N\NC(=O)c1ccccc1O	-2	-2	24*	98*	70*
Cc1ccc(NC(=S)NC(NC(=O)c2ccccc2C)C(Cl)(Cl)Cl)c(C)c1 (stereo not drawn)	0	7	1	93*	82*
Cn1c(SCC(=O)NCc2ccco2)nnc1C1CCCC1	0	6	2	0	x
CCN(CC)c1ccc(/C=N/NC(=O)c2cccc(S(=O)(=O)Nc3ccccc3OC)c2)cc1	7	12	1	8	x
CC1(c2ccc(Cl)cc2)NC(=O)N(CC(=O)Nc2ccc(N3CCCCC3)cc2)C1=O (stereo not drawn)	1	-11	-1	0	x
Cc1ccc(-n2cc3c(-c4cccc(Br)c4)nnc(C)c3n2)cc1	24	17	-6	54*	2	MPTP abs DR=i;MPTP counter DR=29*
CCOc1ccc(C(=O)COC(=O)Cn2cnc3c2c(=O)n(C)c(=O)n3C)cc1	-1	-21	-1	0	x
COc1ccc(C(O)Cn2c(=N)n(CCCN(C)C)c3ccccc32)cc1 (stereo not drawn)	1	7	0	80*	-5
Oc1cccc(NC(=S)Nc2ccc(SC(F)F)cc2)c1	-2	4	16*	91*	84*
COc1cc(C)ccc1OCCCCOc1ccccc1C(C)=O	-1	-5	3	95*	85*

Screening results from PubChem BioAssay.
